SENP8 block-1: inhibitors of human SENP8 protease | Q96LD8 | recombinant SENP8, Nedd8 substrate fluorescence | inhibition, % at 20 µM | 360,000 tested, 0.64% active | AID 602440; in the data active = inhibition mostly above about 40%, no sharp cut-off; inactive = mostly below about 27%
SENP8 block-2: blocks the human protease SENP8; Q96LD8; 330,000 tested, 1.2% active; inhibition, % at 10 µM; purified SENP8, Z-RLRGG-aminoluciferin cleavage, luminescence; in the data active = inhibition above about 50%
HSP90 inh: blocks HSP90-mediated luciferase refolding in reticulocyte lysate; Rabbit reticulocyte lysate, luciferase refolding luminescence, 3 h; inhibition, % at 5.6 µM; 290,000 tested, 0.91% active; AID 1789;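 active = inhibition above the screen-wide mean plus 3 SD, computed separately per campaign, cut at about 16% in these data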;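 also: 0% = DMSO wells and 100% = 60 µM geldanamycin wells; inhibitors lower the luminescence because luciferase stays unfolded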
SENP7 block: SENP7 protease inhibition | 330,000 tested, 1.5% active | recombinant SENP7, Z-RLRGG-aminoluciferin luminescence, 40 min | inhibition, % at 5 µM | Q9BQF6;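 active = inhibition above about 50% at the single test dose, limit read from the data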;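 also: plate controls were DMSO with enzyme for no effect and no enzyme buffer wells for full effect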
SENP6 inh: SENP6 protease inhibition; inhibition, % at 10 µM; Q9GZR1; Recombinant SENP6 catalytic domain, aminoluciferin luminescence; 330,000 tested, 1.8% active;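 active = inhibition above about 50% at the single tested dose, limit read from the data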;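 also: plate controls were DMSO wells with enzyme for no effect and DMSO wells lacking enzyme for full effect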
Target sequence (Q9GZR1 628-1112 limits assumed): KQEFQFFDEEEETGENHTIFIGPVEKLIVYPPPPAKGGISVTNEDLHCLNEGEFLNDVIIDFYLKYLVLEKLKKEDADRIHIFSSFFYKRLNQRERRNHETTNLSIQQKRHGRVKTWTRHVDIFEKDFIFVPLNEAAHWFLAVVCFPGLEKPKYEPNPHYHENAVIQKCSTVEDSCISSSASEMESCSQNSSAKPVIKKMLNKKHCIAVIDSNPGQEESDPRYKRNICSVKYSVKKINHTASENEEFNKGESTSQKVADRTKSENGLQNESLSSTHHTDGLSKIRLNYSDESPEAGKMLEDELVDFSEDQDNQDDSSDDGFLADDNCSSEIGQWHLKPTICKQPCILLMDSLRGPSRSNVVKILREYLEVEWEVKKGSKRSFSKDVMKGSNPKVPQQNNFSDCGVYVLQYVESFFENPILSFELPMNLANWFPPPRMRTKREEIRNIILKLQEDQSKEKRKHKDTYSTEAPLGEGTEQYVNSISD
SENP1 inh: inhibitors of human SENP1 SUMO protease catalytic domain. Q9P0U3. recombinant SENP1 catalytic domain, CyPet-SUMO1-YPet FRET cleavage. inhibition, % at 10 µM. 360,000 tested, 0.21% active;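 active = inhibition at least 30% at 10 µM, raw YFP signal under a set limit, fluorescence ratio 0.5 to 1.5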;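 also: 0% = enzyme with DMSO and 100% = no enzyme wells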
Target sequence (Q9P0U3 419-644 limits assumed): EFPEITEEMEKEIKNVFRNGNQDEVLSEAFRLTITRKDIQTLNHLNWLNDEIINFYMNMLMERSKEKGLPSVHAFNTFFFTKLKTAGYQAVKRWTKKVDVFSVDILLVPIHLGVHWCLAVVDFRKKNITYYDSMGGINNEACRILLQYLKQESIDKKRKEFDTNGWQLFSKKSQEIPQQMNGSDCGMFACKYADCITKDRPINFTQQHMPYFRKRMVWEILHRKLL
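Assay system – human recombinant His6-tagged SENP1 catalytic domain enzyme · Input – SENP1 enzyme, 20 pM final · Buffer or medium – Tris pH 8 buffer plus EDTA, NaCl, BME, BSA, NP40, catalase · Schedule – 50 min reaction at room temperature · Technique – FRET read of cyan and yellow fluorescence · Control set – no-enzyme wells low, DMSO-plus-enzyme wells high control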
SENP8 confirm: confirmation of human SENP8 protease inhibitors; shares compounds with SENP7 block; inhibition, % at 12.5 µM; 6,200 tested, 40% active; Recombinant SENP8, Z-RLRGG-aminoluciferin luminescence, 60 min;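 active = mean inhibition across replicates above about 50%, limit read from the data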
SENP6 conf: human SENP6 inhibition, confirmed | inhibition, % at 12.5 µM | AID 488915 | shares compounds with SENP7 block | recombinant SENP6, Z-RLRGG-aminoluciferin luminescence | 6,200 tested, 58% active
SENP7 confirm: human SENP7 inhibition, confirmed. 6,200 tested, 69% active. inhibition, % at 12.5 µM. AID 488917. recombinant SENP7, Z-RLRGG-aminoluciferin luminescence, 40 min. shares compounds with SENP7 block
Casp3 SENP sel: inhibits human caspase-3 in SENP selectivity test | shares compounds with SENP7 block | purified caspase-3, Z-DEVD-aminoluciferin luminescence, 60 min | inhibition, % at 12.5 µM | 6,200 tested, 60% active;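 active = mean inhibition above about 50%, limit read from the data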;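 also: plate controls were enzyme with DMSO for no effect and wells without caspase-3 for full effect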
SENP luc ctr: counter-screen for SENP inhibitors: luminescence interference; shares compounds with SENP7 block; Pre-incubated SENP8/Z-RLRGG-aminoluciferin, luciferase luminescence interference; inhibition, % at 12.5 µM; 6,200 tested, 39% active; AID 488919;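 active = mean inhibition above about 50% when retested at one dose, limit read from the data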;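 also: plate controls were DMSO wells with completed reaction for no effect and substrate without enzyme for full effect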
Numbers without * were called inactive; . = no result shown. Only some compounds are listed: those with a hit (about 2.9% of all), similar ones and a draw of the others.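 The calls were made as follows, unless noted: active = mean inhibition above about 50% in the one-dose retest (limit read from the data); inactive = the rest.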

SMILES | SENP8 block-1 | SENP8 block-2 | HSP90 inh | SENP7 block | SENP6 inh | SENP1 inh | SENP8 confirm | SENP6 conf | SENP7 confirm | Casp3 SENP sel | SENP luc ctr
COc1ccc(/C=N/Nc2ncnc(Cl)c2N)cc1OC | -235.4 | -8.2 | 4.8 | -2.9 | -31.1 | -0.9 | . | . | . | . | .
CCN(CC)CCCNc1nc2ccccc2[nH]1 | 27.9 | -10.4 | 1.4 | 16.0 | -5.5 | -3.4 | . | . | . | . | .
CN(C)c1ccnc2sc3c(SCc4ccc(Cl)cc4)ncnc3c12 | -101.3 | -8.5 | -4.9 | 57.7* | 2.5 | -27.2 | -2.3 | 5.1 | 3.3 | 19.4 | 9.1
Cc1ccc(NCc2cccc(B(O)O)c2)cc1 | 12.3 | . | . | . | . | 1.0 | . | . | . | . | .
O=C(N/N=C/c1cccs1)c1n[nH]c2c1CCC2 | 4.3 | 49.6 | 9.3 | 77.1* | 79.5* | 3.1 | 41.3 | 70.0* | 89.1* | 90.3* | 51.1*
Cc1occc1C(=O)/C(C#N)=C/c1ccc(O)c(Br)c1 | 17.9 | 96.9* | -0.4 | 92.6* | 97.6* | -25.7 | 98.3* | 100.3* | 102.8* | 97.3* | 97.3*
O=c1nc2c(-c3cccc(Br)c3)n[nH]n2c2ccccc12 | -303.8 | 91.7* | 3.2 | 80.3* | 88.4* | -25.5 | 37.9 | 44.8 | 23.9 | 61.2* | 3.6
Fc1ccccc1NC(=S)Nc1cccc2cnccc12 | -250.0 | 87.4* | 4.1 | 78.1* | 91.8* | -17.6 | 15.0 | 41.0 | 26.3 | 7.0 | 16.1
O=[N+]([O-])c1ccc(N=Nc2ccc(O)cc2O)cc1 | 4.7 | 96.1* | -1.0 | 98.5* | 96.7* | 3.0 | 99.8* | 100.8* | 103.8* | 99.3* | 98.8*
CCOC(=O)c1c(C)oc2c1cc(O)c1ccccc12 | -47.9 | 26.2 | 0.1 | 71.7* | 28.8 | 4.2 | 2.8 | 13.1 | 7.3 | 6.4 | -1.5
Cc1ccnn1CC(=O)N/N=C/c1cccs1 | 27.8 | 1.7 | 6.2 | -2.8 | -3.2 | 1.8 | . | . | . | . | .
Nc1c(Cl)ncnc1N/N=C/c1cccc(O)c1 | -197.6 | 25.4 | -0.9 | 33.5 | 56.3* | -3.2 | 40.5 | 35.9 | 70.3* | 67.8* | 25.0
N#CC1=C(N)Oc2c(ccc3ccccc23)C1c1ccsc1 (stereo not given) | -115.0 | 8.8 | -9.2 | 16.2 | 61.8* | -32.5 | -21.3 | -18.0 | -6.9 | -8.2 | -0.6
CC(=S)/C=C1\Sc2ccccc2N1C | 28.6 | 4.7 | 1.1 | 3.0 | 1.2 | -1.4 | . | . | . | . | .
N#Cc1ccc(S(=O)(=O)N2CCC(C(=O)Nc3cccc(C(=O)NC4CC4)c3)CC2)cc1 | 3.0 | -5.1 | . | 4.8 | -10.4 | 0.8 | . | . | . | . | .
C/C(=N\OC(=O)c1ccc(F)cc1)c1sc(-c2ccc(Cl)cc2)nc1C | -412.9 | -1.4 | . | 3.2 | -19.8 | 0.1 | . | . | . | . | .
C[C@H]1C=C(C(=O)O)O[C@@H](OCc2ccc(CO)cc2)C1 | 0.8 | 0.6 | . | 3.3 | -20.1 | 0.9 | . | . | . | . | .
Cc1cc(C(=O)Nc2nnc(C(F)(F)F)s2)cs1 | -15.1 | 65.1* | 2.1 | 57.6* | 76.2* | 0.8 | 65.6* | 68.2* | 86.5* | 84.2* | 35.9
Cc1cc2nc(-c3ccc(SCC(=O)Nc4ccc(S(=O)(=O)NC5CC5)cc4)nc3)[nH]c2cc1C | -418.1 | 1.4 | -2.5 | 63.5* | 28.8 | -7.9 | 12.6 | 18.5 | 77.8* | 39.1 | 19.9
O=C(NN=Cc1cc([N+](=O)[O-])ccc1O)c1cccc2ccccc12 | -5.8 | . | . | . | . | -14.3 | . | . | . | . | .
C[C@H](CO)N1C[C@H](C)[C@@H](CN(C)Cc2ccc(Oc3ccccc3)cc2)Oc2cc(Br)ccc2S1(=O)=O | -1.2 | . | . | . | . | 1.3 | . | . | . | . | .
COc1ccc(CN(C2CCCC2)S(=O)(=O)c2ccc(-n3cnnn3)cc2)cc1OC | 25.6 | -7.2 | -3.4 | -2.5 | -16.9 | 2.7 | . | . | . | . | .
N/C(=N/OCC(=O)Nc1cccc2ccccc12)c1nonc1N | 2.7 | -7.3 | 1.3 | 6.8 | -7.5 | -2.9 | . | . | . | . | .
c1ccc(CC2CCN(C3=Nc4cccc5cccc3c45)CC2)cc1 | -4.6 | 23.8 | 0.2 | 15.6 | 72.9* | 59.5 | 8.3 | 0.9 | -4.4 | -7.2 | -7.4
O=C(Nc1nc2c(s1)CCCC2)c1ccc(Br)s1 | -42.6 | 43.8 | 4.3 | 52.9* | 59.6* | 0.6 | 9.1 | 49.1 | 86.2* | 44.1 | 48.9
SMILES | SENP8 block-1 | SENP8 block-2 | HSP90 inh | SENP7 block | SENP6 inh | SENP1 inh | SENP8 confirm | SENP6 conf | SENP7 confirm | Casp3 SENP sel | SENP luc ctr
O=C(N/N=C/c1cc([N+](=O)[O-])ccc1O)c1cc(-c2ccccc2)nc2ccccc12 | 1.4 | -10.7 | 4.2 | -1.1 | 3.3 | -29.8 | . | . | . | . | .
Cc1ccc(C(=O)CC2SC(N)=NC2=O)cc1 (stereo not given) | -22.8 | 2.7 | 3.4 | 76.7* | 2.4 | -1.7 | -7.4 | -1.5 | 3.4 | 1.1 | -6.8
CN(C)c1nn(C(=O)Nc2ccc(Cl)cc2Cl)cc1-c1ccccc1 | 8.2 | 3.1 | -0.7 | 101.1* | 3.8 | 2.1 | -13.0 | -7.9 | -2.8 | -0.5 | -8.5
Cc1cccc(C(=O)Nc2sc3c(c2C#N)CCCCC3)c1 | -24.0 | 33.3 | 3.5 | 77.2* | 15.7 | -5.7 | 30.5 | 21.1 | 15.5 | 30.9 | -2.1
c1ccc(Cc2noc(CN3CCN(CCOc4ccccc4)CC3)n2)cc1 | 4.3 | -9.5 | -0.7 | 6.2 | -28.5 | -2.1 | . | . | . | . | .
O=C(NCc1ccccc1)C(=O)c1cn(CC(=O)N2CCOCC2)c2ccccc12 | -44.7 | -12.9 | -2.5 | 54.8* | -8.5 | 0.5 | -6.2 | -1.7 | 3.5 | 5.1 | -3.9
CCSc1nc(O)cc(=O)[nH]1 | 13.2 | -10.8 | -1.5 | -2.1 | -10.6 | 3.3 | . | . | . | . | .
O=C(CSCc1ccc(F)cc1)Nc1ccccc1 | 4.0 | 2.9 | 0.2 | 65.1* | -4.2 | -0.2 | 7.1 | 6.5 | -0.2 | -2.8 | -2.0
Cc1cc(NC(=O)CSc2ccc(-c3nc4cc(C)c(C)cc4[nH]3)cn2)no1 | -300.9 | -0.1 | -0.9 | 50.7* | 6.3 | -19.0 | -4.0 | 0.4 | 8.0 | 5.9 | 5.0
CCOC(=O)c1ccc(OCC(=O)c2ccc(O)cc2O)cc1 | -3.6 | 32.8 | 10.8 | 20.4 | 55.1* | -0.5 | 26.4 | 25.7 | 64.4* | 65.7* | 29.8
Cc1ccc(C(=O)OCCc2c(C)[nH]n(-c3ccccc3)c2=O)cc1 | 3.1 | -1.1 | 2.7 | 4.2 | -14.6 | 0.0 | . | . | . | . | .

Source: PubChem (several laboratories)
